Assay results from paper PMC2800230 (Nucleic Acids Research, 2009).
Entries after “also recorded” stand apart in the source; their conditions may differ. Blank lines part the entries; values can stand above or below the molecule they belong to. The star is where a group is joined. Biotin = O=C1N[C@H]2[C@H](CS[C@H]2CCCCC(=O)*)N1; Ahx = NCCCCCC(=O)O

How the values were obtained:
RAD51 = conditions: in contrast to BRC4; ref [20],[21],[39]; cited from earlier work
[1] = test system: mCherry-RAD51 RAD51^LL-EE; assay: Bio-BRC4 pull-down from DT40 whole-cell extract: mCherry-RAD51^LL-EE; format: binding, human; conditions: lysates of untreated DT40 cells also expressing HsRAD51^Tet off; western blot
Method in brief: (§1)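 Lysates from untreated Rad51−/− DT40 cells (no doxycycline) expressing mCherry-tagged wild-type or mutant human RAD51 alongside wild-type HsRAD51Tet off were incubated with BRC4 peptide. The peptide carried an N-terminal biotin on a 6-aminohexanoic acid spacer and a C-terminal amide, was HPLC-purified to 95%, and was bound to streptavidin-coated magnetic beads. Captured RAD51 species were detected by SDS–PAGE and immunoblotting.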

[2] = test system: mCherry-RAD51 RAD51^LLRR-EEAA; assay: Bio-BRC4 pull-down from DT40 whole-cell extract: mCherry-RAD51^LLRR-EEAA; format: binding, human; conditions: lysates of untreated DT40 cells also expressing HsRAD51^Tet off; western blot
Method in brief: as §1

mCherry-RAD51^WT = assay: Bio-BRC4 pull-down from DT40 whole-cell extract: mCherry-RAD51^WT; format: binding, human; conditions: lysates of untreated DT40 cells; streptavidin magnetic beads; western blot
Method in brief: as §1

RAD51-dsDNA filament = assay: EMSA of RAD51 nucleoprotein filament formation on dsDNA; format: biochemical, human; conditions: RAD51 2 µM, result in words
Method in brief: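 Untagged RAD51 (2 µM) was pre-incubated with BRC peptides at stated µM concentrations for 10 min on ice. Complexes were resolved on 0.5% agarose in TAE (50 mA, 4 h, 4°C) and phosphorimaged.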

BRC4–RAD51 interaction = format: binding, human; conditions: competitive ELISA; comparison in words
Method in brief: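 Solid-phase BRC4 peptide was bound by recombinant full-length human RAD51 in solution. The RAD51 was thrombin-cleaved overnight at 22°C from GST-RAD51 expressed in E. coli BL21, then dialysed into PBS. Wild-type or mutant biotinylated BRC peptides were added as soluble competitors. Absorbance is given as mean percentage (SEM) of triplicates, normalised to the positive control without soluble inhibitor.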

[3] = biological target: T1, Recombinant full-length RAD51, cleaved from GST-RAD51 (human, UniProt Q06609 1-339); assay: ELISA
T1 sequence (looked up): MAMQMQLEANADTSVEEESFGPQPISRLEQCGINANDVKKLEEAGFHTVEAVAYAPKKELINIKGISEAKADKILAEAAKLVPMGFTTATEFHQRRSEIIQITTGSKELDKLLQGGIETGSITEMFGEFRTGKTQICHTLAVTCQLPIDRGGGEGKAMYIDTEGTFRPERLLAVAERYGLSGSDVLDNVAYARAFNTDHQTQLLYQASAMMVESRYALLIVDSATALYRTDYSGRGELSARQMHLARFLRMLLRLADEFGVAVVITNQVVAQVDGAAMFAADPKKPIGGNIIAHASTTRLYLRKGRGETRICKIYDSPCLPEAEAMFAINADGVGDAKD

RAD51 (WT) = biological target: T2, RAD51 (WT) (Homo sapiens, UniProt Q06609 1-339); assay: streptavidin-bead pull-down
T2 chain: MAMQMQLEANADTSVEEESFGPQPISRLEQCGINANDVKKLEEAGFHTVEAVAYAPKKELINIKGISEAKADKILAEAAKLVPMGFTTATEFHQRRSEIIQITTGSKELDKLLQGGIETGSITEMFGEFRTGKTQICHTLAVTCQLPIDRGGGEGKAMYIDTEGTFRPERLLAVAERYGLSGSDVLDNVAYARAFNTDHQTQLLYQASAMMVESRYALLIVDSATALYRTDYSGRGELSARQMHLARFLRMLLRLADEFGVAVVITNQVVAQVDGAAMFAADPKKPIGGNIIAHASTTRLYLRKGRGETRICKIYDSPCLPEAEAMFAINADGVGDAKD

RAD51 R250A = RAD51 R250A (Homo sapiens, UniProt Q06609 1-339, R250A); assay: streptavidin-bead pull-down
[4] = biological target: T3, Untagged recombinant RAD51 (human, UniProt Q06609 1-339); assay: native gel or EMSA
T3 sequence (looked up): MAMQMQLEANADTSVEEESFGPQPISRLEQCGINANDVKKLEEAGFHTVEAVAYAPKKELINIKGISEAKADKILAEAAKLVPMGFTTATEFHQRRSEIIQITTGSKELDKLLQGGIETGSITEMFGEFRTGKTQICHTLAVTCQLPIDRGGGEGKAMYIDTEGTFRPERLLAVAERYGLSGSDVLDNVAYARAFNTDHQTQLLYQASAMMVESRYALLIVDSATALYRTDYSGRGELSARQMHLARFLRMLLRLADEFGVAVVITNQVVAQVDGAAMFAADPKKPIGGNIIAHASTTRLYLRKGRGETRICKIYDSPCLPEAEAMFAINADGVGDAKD

Molecule: IENSALAFYTSCSRKTSVSQTSLLEAKKWLREGIF [BRC5]
affinity for RAD51 among the human BRC repeats (RAD51): lowest affinity

Molecule: KEPTLLGFHTASGKKVKIAKESLDKVKNLFDEKEQ [BRC4]
pull-down of mCherry-RAD51^LL-EE by Bio-BRC4 [1]: defective in binding to Bio-BRC4 | pull-down of mCherry-RAD51^LLRR-EEAA by Bio-BRC4 [2]: defective in binding to Bio-BRC4 | pull-down of mCherry-RAD51^WT by Bio-BRC4 (mCherry-RAD51^WT): can also be pulled-down by Bio-BRC4 | inhibition of complex (filament) formation at higher concentrations (RAD51-dsDNA filament): filament formation is prevented

Molecule: KEPTLLGFHTASGKKVKVSQTSLLEAKKWLREGIF [BRC^45]
inhibition of complex (filament) formation at higher concentrations (RAD51-dsDNA filament): inhibits complex formation when present in higher amounts | permissive (super-shift) and inhibitory behaviours in the EMSA (RAD51-dsDNA filament): exhibits both behaviours; also recorded: Concentration dependent super-shift and subsequent inhibition of filament formation | potency at competing the BRC4–RAD51 interaction relative to another peptide (BRC4–RAD51 interaction): more potent than BRC4

binding result [3]: binds
B1: BRC4 peptide (human BRCA2 BRC repeat 4, 35-mer) (peptide)
peptide: KEPTLLGFHTASGKKVKIAKESLDKVKNLFDEKEQ
modifications: N-terminal biotin attached through a 6-aminohexanoic acid spacer; C-terminal amide

B2: 60-mer ssDNA (ssDNA)
DNA: TACTGCCATTCTGTATCGCTTATCGAGTAGTTACCTGCCTAGCATTGCCACTCATAGCCT
binding result (RAD51 (WT)): binds | binding result (RAD51 R250A): binds

B3: 60-mer dsDNA (dsDNA)
DNA 1: TACTGCCATTCTGTATCGCTTATCGAGTAGTTACCTGCCTAGCATTGCCACTCATAGCCT
DNA 2: AGGCTATGAGTGGCAATGCTAGGCAGGTAACTACTCGATAAGCGATACAGAATGGCAGTA
binding result (RAD51 (WT)): binds | binding result (RAD51 R250A): binds

binding result [3]: binds | binding result [4]: binds
B4: BRC^45 chimaeric peptide (N-terminal 17 residues of BRC4 and C-terminal 18 residues of BRC5) (peptide)
peptide: {Biotin-Ahx}-KEPTLLGFHTASGKKVKVSQTSLLEAKKWLREGIF-NH2
SMILES: CC[C@H](C)[C@H](NC(=O)CNC(=O)[C@H](CCC(=O)O)NC(=O)[C@H](CCCNC(=N)N)NC(=O)[C@H](CC(C)C)NC(=O)[C@H](Cc1c[nH]c2ccccc12)NC(=O)[C@H](CCCCN)NC(=O)[C@H](CCCCN)NC(=O)[C@H](C)NC(=O)[C@H](CCC(=O)O)NC(=O)[C@H](CC(C)C)NC(=O)[C@H](CC(C)C)NC(=O)[C@H](CO)NC(=O)[C@@H](NC(=O)[C@H](CCC(N)=O)NC(=O)[C@H](CO)NC(=O)[C@@H](NC(=O)[C@H](CCCCN)NC(=O)[C@@H](NC(=O)[C@H](CCCCN)NC(=O)[C@H](CCCCN)NC(=O)CNC(=O)[C@H](CO)NC(=O)[C@H](C)NC(=O)[C@@H](NC(=O)[C@H](Cc1c[nH]cn1)NC(=O)[C@H](Cc1ccccc1)NC(=O)CNC(=O)[C@H](CC(C)C)NC(=O)[C@H](CC(C)C)NC(=O)[C@@H](NC(=O)[C@@H]1CCCN1C(=O)[C@H](CCC(=O)O)NC(=O)[C@H](CCCCN)NC(=O)CCCCCNC(=O)CCCC[C@@H]1SC[C@@H]2NC(=O)N[C@@H]21)[C@@H](C)O)[C@@H](C)O)C(C)C)C(C)C)[C@@H](C)O)C(=O)N[C@@H](Cc1ccccc1)C(N)=O
